Assay [1] relates to Spodoptera exigua. Kind of assay: Insecticidal activity against Spodoptera exigua second-instar larvae feeded on 400 ppm compound treated lepidopteran diet assessed as insect mortality measured 5 days post compound treatment under green house conditions. The format is functional. Particulars: at 400 ppm.
Assay [2] concerns Heliothis virescens. Kind of assay: Insecticidal activity against Heliothis virescens (tobacco budworm) second-instar larvae infested on 400 ppm compound pre-treated cotton cotyledon disk assessed as insect mortality measured 5 days post compound treatment under green house conditions. The assay is classed as functional.
Assay [3] deals with Aphis gossypii.
Assay [4] has as its system Myzus persicae. Kind of assay: Insecticidal activity against Myzus persicae (green peach aphid) assessed as insect mortality at 50 ppm. The assay is classed as functional.
In assay [5] the test system is Spodoptera exigua. Nature of the assay: Insecticidal activity against Spodoptera exigua second-instar larvae feeded on 25 ppm compound treated lepidopteran diet assessed as insect mortality measured 5 days post compound treatment under green house conditions. The assay is classed as functional.
In assay [6] the test system is Trichoplusia ni. Nature of the assay: Insecticidal activity against Trichoplusia ni (cabbage looper) second-instar larvae infested on 25 ppm compound pre-treated cabbage leaf disk assessed as insect mortality measured 5 days post compound treatment under green house conditions. The format is functional. In outline:
(§1)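 Leaf disks treated, air-dried and placed singly in cups. Cotton cotyledon disks each get one second-instar tobacco budworm larva; cabbage leaf disks each get one second-instar cabbage looper larva. Cups are capped and held in a growth chamber at 25 °C, 50-55% RH, 14 h light/10 h dark for 5 days.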

The subject of assay [7] is Heliothis virescens. Nature of the assay: Insecticidal activity against Heliothis virescens (tobacco budworm) second-instar larvae infested on 25 ppm compound pre-treated cotton cotyledon disk assessed as insect mortality measured 5 days post compound treatment under green house conditions. The assay is classed as functional. In outline:
as §1

Assay [8] has as its system Aphis gossypii. Nature of the assay: Insecticidal activity against Aphis gossypii (cotton aphid) infested one week old Crookneck squash plants assessed as insect mortality measured after 3 days post compound application under green house conditions. The assay is classed as functional. Particulars: for LC50: Aphis gossypii, 72 h.
Assay [9] has as its system Trichoplusia ni. Nature of the assay: Insecticidal activity against Trichoplusia ni (cabbage looper) second-instar larvae infested on 400 ppm compound pre-treated cabbage leaf disk assessed as insect mortality measured 5 days post compound treatment under green house conditions. The assay is classed as functional. Particulars: at 400 ppm.
Assay [10] deals with Tetranychus urticae. Kind of assay: Insecticidal activity against female Tetranychus urticae (two-spotted spider mite) infested cotton leaf disks followed by 2.5 ppm compound spraying after oviposit assessed as insect mortality measured after 6 days post compound application under green house conditions. The format is functional. Particulars: foliar, 144 h.
In assay [11] the test system is Bemisia tabaci.
Assay [12] relates to Aphis gossypii. Kind of assay: Insecticidal activity against Aphis gossypii (cotton aphid) infested one week old Crookneck squash plants assessed as insect mortality at 50 ppm measured after 3 days post compound application under green house conditions. The format is functional. Particulars: 72 h.
The test system of assay [13] is Tetranychus urticae. Nature of the assay: Insecticidal activity against female Tetranychus urticae (two-spotted spider mite) infested cotton leaf disks followed compound spraying after oviposit assessed as insect mortality measured after 6 days post compound application under green house conditions. The format is functional. As to conditions: for LC50: Tetranychus urticae, foliar, 144 h.

The subject of assay [14] is Heliothis virescens. Nature of the assay: Insecticidal activity against Heliothis virescens (tobacco budworm) second-instar larvae infested on compound pre-treated cotton cotyledon disk assessed as insect mortality measured 5 days post compound treatment under green house conditions. Particulars: Heliothis virescens. The format is functional. The gist of the method:
as §1

The test system of assay [15] is Spodoptera exigua. Kind of assay: Insecticidal activity against Spodoptera exigua second-instar larvae feeded on compound treated lepidopteran diet assessed as insect mortality measured 5 days post compound treatment under green house conditions. As to conditions: Spodoptera exigua, 120 h. The format is functional.
The test system of assay [16] is Bemisia tabaci. Nature of the assay: Insecticidal activity against Bemisia tabaci (sweet potato whitefly) second-instar larvae infested five weeks old cotton plants followed by compound 250 ppm compound spraying after insect oviposit assessed as insect mortality measured 13 days post compound treatment under green house conditions. The assay is classed as functional.

Assay [17] relates to Trichoplusia ni. Kind of assay: Insecticidal activity against Trichoplusia ni (cabbage looper) second-instar larvae infested on compound pre-treated cabbage leaf disk assessed as insect mortality measured 5 days post compound treatment under green house conditions. The format is functional. As to conditions: Trichoplusia ni, foliar. The gist of the method:
as §1

≈ marks a conversion by molar mass, not a printed value. Calls of active or inactive are those of the source. The rule behind the calls is not given here.

From ChEMBL document CHEMBL3044558, “Structure-activity relationship development of dihaloaryl triazole compounds as insecticides and acaricides. 1. Phenyl thiophen-2-yl triazoles” (2007) come the findings set out here.

As for `Cc1cc(-c2ccc(F)c(Cl)c2)sc1-c1nc(-c2c(F)cccc2Cl)nn1C`, the mortality – broadly, the share of the test organisms that died – in [1] worked out at 80%; in [2] it was 90%; in [5], 0%; in assay [6], 60%; in assay [7], 0%; in assay [9] it was 90%. Moreover, the mortality entry in assay [3] and in [11] was “inactive” each time. Moreover, the LC50 – broadly, the concentration lethal to half of the exposed cells or organisms – is 55 µg/mL (≈ 126 µM) in assay [4] and 9.28 µg/mL (≈ 21.3 µM) in [8]. For the same compound, the mortality at 2.5 ppm in assay [10] came out at 60%.
On to `Cc1cc(-c2ccc(Cl)cc2F)sc1-c1nc(-c2c(F)cccc2Cl)nn1C`, for which the mortality in assay [1] is listed as 70%; in assay [2], 90%; in assay [5], 0%; in assay [6] it was 40%; in assay [7], 20%; in assay [9] it was 90%. The LC50 was 91 µg/mL (≈ 209 µM) in [4] and 4.93 µg/mL (≈ 11.3 µM) in [8]. Moreover, the mortality at 50 ppm in assay [12] is < 50%. The mortality at 2.5 ppm in assay [10] is 90%. Moreover, in assay [11], the mortality result is “inactive”.
Consider `Cc1cc(-c2ccc(OC(F)(F)C(F)Cl)cc2)sc1-c1nc(-c2c(F)cccc2Cl)nn1C` (stereo unspecified), for which the LC90 in [13] was 2.07 ppm. In addition, the LC50 in assay [13] was < 0.1 µg/mL; in assay [4] it was < 3.1 µg/mL; in assay [14], < 1.6 µg/mL; in [15], < 1.79 µg/mL; in [17] it was < 1.6 µg/mL; in [8], < 0.5 µg/mL. The mortality was 60% in assay [1], 90% in [2], <50% in assay [16] and 90% in assay [9]. The mortality at 50 ppm in assay [12] was 90%. Further, the mortality at 2.5 ppm in [10] was determined as 90%.
In the case of `Cc1cc(-c2ccc(OC(F)(F)F)cc2)sc1-c1nc(-c2c(F)cccc2Cl)nn1C`, the LC90 is given as 0.151 ppm in assay [13] and 12.8 ppm in [8]. The LC50 in assay [13] was < 0.04 µg/mL; in assay [4], 13.7 µg/mL (≈ 29.3 µM); in [14] it was 225 µg/mL (≈ 481 µM); in [15], < 1.6 µg/mL; in assay [17], < 1.6 µg/mL; in assay [8], 0.5 µg/mL (≈ 1.07 µM). For the same compound, the mortality in assay [1] is 90%; in [2], 80%; in assay [9], 90%. In [12], the mortality at 50 ppm worked out at 60%. Further, in [10], the mortality at 2.5 ppm stood at 90%. Moreover, the mortality entry in assay [11] is “inactive”.
Turning to `Cc1cc(-c2ccc(F)c(F)c2)sc1-c1nc(-c2c(F)cccc2Cl)nn1C`, the mortality is listed as 90% in assay [1]; 90% in [2]; 0% in assay [5]; 40% in assay [6]; 90% in assay [16]; 20% in assay [7]. In addition, in assay [9], the mortality is recorded as 90%. Moreover, the LC50 in assay [4] came to 88 µg/mL (≈ 210 µM); in assay [8], 4.41 µg/mL (≈ 10.5 µM). In addition, in [12], the mortality at 50 ppm was < 50%. For the same compound, in assay [8], the LC90 is 22.3 ppm. Besides, the mortality at 2.5 ppm in assay [10] stood at 60%.
